ChEMBL document CHEMBL4376814, “Novel cyclin-dependent kinase 9 (CDK9) inhibitor with suppression of cancer stemness activity against non-small-cell lung cancer” (Eur J Med Chem, 2019)
Calls of active or inactive are those of the source. The rule behind the calls is not given here.

How the values were obtained:
[1] = test system: PI3-kinase p110-alpha/p85-alpha (Homo sapiens), P27986+P42336 [H1047R]; test: Inhibition of recombinant full-length human PI3K p110alpha/p85alpha H1047R mutant at 1 uM using phosphatidylinositol-4, 5-bisphosphate as substrate measured after 40 mins by fluorescence assay relative to control
[2] = molecular target: Protein-tyrosine kinase 2-beta (Homo sapiens) (UniProt Q14289); test: Inhibition of recombinant full-length human Pyk2 at 1 uM using poly(Glu, Tyr) 4:1 as substrate measured after 40 mins in presence of [gamma33P]ATP by scintillation counting method relative to control
NCI-H1299 = test: Downregulation of OCT4 in human H1299 cells at 0.25 to 1 uM by Western blot analysis; type: functional, cell-based
[3] = molecular target: Serine/threonine-protein kinase PAK 6 (Homo sapiens) (UniProt Q9NQU5); test: Inhibition of recombinant human PAK6 (382 to end residues) at 1 uM using RRRLSFAEPG as substrate measured after 40 mins in presence of [gamma33P]ATP by scintillation counting method relative to control
[4] = Intrinsic clearance in CD-1 mouse liver microsomes at 2 uM in presence of NADPH measured up to 1 hr by HPLC analysis; type: ADME, Microsome
[5] = test system: Angiopoietin-1 receptor (Homo sapiens), Q02763 [Q939H,Q940H]; test: Inhibition of human Tie2 Q939H/Q940H mutant (771 to end residues) at 1 uM using poly(Glu, Tyr) 4:1 as substrate measured after 40 mins in presence of [gamma33P]ATP by scintillation counting method relative to control
Outline: (§1)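 Single-point inhibition at 1 µM was measured in the Eurofins KinaseProfiler panel. Values are the mean of two independent experiments.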

[6] = test system: Tyrosine-protein kinase BTK (Homo sapiens), Q06187 [R28H]; test: Inhibition of full-length recombinant human BTK R28H mutant at 1 uM using LSNLYHQGKFLQTFCGSPLYRRR as substrate measured after 40 mins in presence of [gamma33P]ATP by scintillation counting method relative to control; outline: as §1
[7] = test system: Mast/stem cell growth factor receptor Kit (Homo sapiens), P10721 [D816V]; test: Inhibition of recombinant human cKit (544 to end residues) D816V mutant at 1 uM using poly(Glu, Tyr) 4:1 as substrate measured after 40 mins in presence of [gamma33P]ATP by scintillation counting method relative to control; outline: as §1
[8] = molecular target: Activin receptor type-1 (Homo sapiens) (UniProt Q04771); test: Inhibition of recombinant human ALK2 (147 to end residues) at 1 uM using casein as substrate measured after 40 mins in presence of [gamma33P]ATP by scintillation counting method relative to control; outline: as §1
A549 = test: Induction of apoptosis in human A549 cells assessed as increase in cleaved caspase 3 expression at 0.25 to 1 uM after 24 hrs by Western blot analysis; type: functional, cell-based
Outline: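 A549 or H1299 cells exposed to the indicated concentrations for 24 h. Protein extracts then immunoblotted for apoptosis-pathway proteins (Bcl2, Bim, cleaved caspase 3).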

[9] = molecular target: Protein kinase C beta type (Homo sapiens) (UniProt P05771); test: Inhibition of recombinant human PKCbeta2 (2 to end residues) at 1 uM using histone H1 as substrate measured after 40 mins in presence of [gamma33P]ATP by scintillation counting method relative to control
[10] = molecular target: Serine/threonine-protein kinase pim-1 (Homo sapiens) (UniProt P11309); test: Inhibition of recombinant full-length human Pim-1 at 1 uM using KKRNRTLTV as substrate measured after 40 mins in presence of [gamma33P]ATP by scintillation counting method relative to control
[11] = molecular target: [Pyruvate dehydrogenase (acetyl-transferring)] kinase isozyme 4, mitochondrial (Homo sapiens) (UniProt Q16654); test: Inhibition of recombinant full-length human PDHK4 at 1 uM using KKKYHGHSMSDPGVSYRT as substrate measured after 40 mins in presence of [gamma33P]ATP by scintillation counting method relative to control
[12] = test system: Angiopoietin-1 receptor (Homo sapiens), Q02763 [Q939H,Q940H,Y897S]; test: Inhibition of human Tie2 Q939H/Q940H/Y897S mutant (771 to end residues) at 1 uM using EFPIYDFLPAKKK as substrate measured after 40 mins in presence of [gamma33P]ATP by scintillation counting method relative to control; outline: as §1
Homo sapiens = organism: Homo sapiens; test: Inhibition of recombinant human Plk4 S34T mutant (1 to 273 residues) at 1 uM using casein as substrate measured after 120 mins in presence of [gamma33P]ATP by scintillation counting method relative to control
[13] = molecular target: Serine/threonine-protein kinase tousled-like 1 (Homo sapiens) (UniProt Q9UKI8); test: Inhibition of recombinant full-length human TLK1 at 1 uM using casein as substrate measured after 40 mins in presence of [gamma33P]ATP by scintillation counting method relative to control
HeLa = test: Antiproliferative activity against human HeLa cells assessed as inhibition of cell viability after 72 hrs by CCK-8 assay; type: functional, cell-based
Outline: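 Cells kept at 37 °C, 5% CO2 in DMEM or RPMI-1640 with 10% FBS and 1% penicillin/streptomycin, then seeded at 3000 cells/well (adherent) or 10,000 cells/well (suspension). Exposed to a range of concentrations for 72 h. CCK-8 added for 1-4 h before reading A450. […] Three independent experiments.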

[14] = molecular target: Serine/threonine-protein kinase 35 (Homo sapiens) (UniProt Q8TDR2); test: Inhibition of full length recombinant human CLIK1 at 1 uM using RSRSRSRSRSRSRSR as substrate measured after 40 mins in presence of [gamma33P]ATP by scintillation counting method relative to control
[15] = molecular target: Insulin receptor (Homo sapiens) (UniProt P06213); test: Inhibition of recombinant human activated IR (1005 to 1310 residues) at 1 uM using KKKSPGEYVNIEFG as substrate measured after 40 mins in presence of [gamma33P]ATP by scintillation counting method relative to control
[16] = molecular target: Mitogen-activated protein kinase kinase kinase 2 (Homo sapiens) (UniProt Q9Y2U5); test: Inhibition of full-length recombinant human MEKK2 at 1 uM using myelin basic protein as substrate measured after 40 mins in presence of [gamma33P]ATP by scintillation counting method relative to control
Outline: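 Percent inhibition of kinase activity at a single compound concentration, measured by the outsourced Eurofins KinaseProfiler panel. Values are the mean of two independent experiments.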

[17] = molecular target: Calcium/calmodulin-dependent protein kinase type 1 (Homo sapiens) (UniProt Q14012); test: Inhibition of recombinant human CaMK1 (2 to end residues) at 1 uM using calmodulin as substrate measured after 40 mins in presence of [gamma33P]ATP by scintillation counting method relative to control
[18] = molecular target: Serine/threonine-protein kinase Nek6 (Homo sapiens) (UniProt Q9HC98); test: Inhibition of recombinant human NEK6 (2 to end residues) at 1 uM using FLAKSFGSPNRAY as substrate measured after 40 mins in presence of [gamma33P]ATP by scintillation counting method relative to control
Chain of Serine/threonine-protein kinase Nek6 (Homo sapiens) (Q9HC98 whole entry): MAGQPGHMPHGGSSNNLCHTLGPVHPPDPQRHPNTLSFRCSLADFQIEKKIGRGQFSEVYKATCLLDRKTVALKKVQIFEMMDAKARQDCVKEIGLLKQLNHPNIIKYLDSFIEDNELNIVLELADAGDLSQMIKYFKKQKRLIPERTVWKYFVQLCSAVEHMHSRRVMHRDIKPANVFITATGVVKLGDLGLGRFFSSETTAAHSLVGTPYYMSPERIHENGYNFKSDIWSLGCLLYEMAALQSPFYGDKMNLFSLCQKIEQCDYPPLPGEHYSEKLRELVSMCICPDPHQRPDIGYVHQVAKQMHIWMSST

Chain of Protein-tyrosine kinase 2-beta (Homo sapiens) (Q14289 whole entry, looked up): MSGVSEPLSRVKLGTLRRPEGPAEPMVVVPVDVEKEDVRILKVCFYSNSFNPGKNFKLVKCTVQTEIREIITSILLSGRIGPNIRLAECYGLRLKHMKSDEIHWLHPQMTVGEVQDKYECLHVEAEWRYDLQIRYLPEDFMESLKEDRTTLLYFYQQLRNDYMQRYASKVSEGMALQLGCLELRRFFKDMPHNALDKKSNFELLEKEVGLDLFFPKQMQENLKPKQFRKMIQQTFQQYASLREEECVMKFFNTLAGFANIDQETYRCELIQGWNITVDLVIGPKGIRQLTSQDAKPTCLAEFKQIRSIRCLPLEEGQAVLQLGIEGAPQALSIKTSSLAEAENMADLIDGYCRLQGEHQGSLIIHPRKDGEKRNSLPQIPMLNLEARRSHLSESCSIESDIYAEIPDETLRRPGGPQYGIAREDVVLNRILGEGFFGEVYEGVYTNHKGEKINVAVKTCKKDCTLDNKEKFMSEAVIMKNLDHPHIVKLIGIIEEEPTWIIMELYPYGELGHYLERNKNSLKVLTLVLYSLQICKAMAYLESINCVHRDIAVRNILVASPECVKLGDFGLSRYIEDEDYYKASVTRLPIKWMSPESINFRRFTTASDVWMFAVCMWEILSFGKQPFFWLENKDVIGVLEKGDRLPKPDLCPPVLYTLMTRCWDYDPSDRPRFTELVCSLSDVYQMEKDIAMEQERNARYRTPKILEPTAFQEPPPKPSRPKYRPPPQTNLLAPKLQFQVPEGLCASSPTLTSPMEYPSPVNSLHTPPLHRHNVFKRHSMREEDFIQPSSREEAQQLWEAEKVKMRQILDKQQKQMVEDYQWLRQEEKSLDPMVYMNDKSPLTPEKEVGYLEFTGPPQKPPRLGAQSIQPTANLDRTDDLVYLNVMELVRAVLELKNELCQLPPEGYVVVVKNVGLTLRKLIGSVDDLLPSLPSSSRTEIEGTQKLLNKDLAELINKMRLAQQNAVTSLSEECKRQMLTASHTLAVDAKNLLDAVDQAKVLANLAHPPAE
Chain of Serine/threonine-protein kinase PAK 6 (Homo sapiens) (Q9NQU5 whole entry, looked up): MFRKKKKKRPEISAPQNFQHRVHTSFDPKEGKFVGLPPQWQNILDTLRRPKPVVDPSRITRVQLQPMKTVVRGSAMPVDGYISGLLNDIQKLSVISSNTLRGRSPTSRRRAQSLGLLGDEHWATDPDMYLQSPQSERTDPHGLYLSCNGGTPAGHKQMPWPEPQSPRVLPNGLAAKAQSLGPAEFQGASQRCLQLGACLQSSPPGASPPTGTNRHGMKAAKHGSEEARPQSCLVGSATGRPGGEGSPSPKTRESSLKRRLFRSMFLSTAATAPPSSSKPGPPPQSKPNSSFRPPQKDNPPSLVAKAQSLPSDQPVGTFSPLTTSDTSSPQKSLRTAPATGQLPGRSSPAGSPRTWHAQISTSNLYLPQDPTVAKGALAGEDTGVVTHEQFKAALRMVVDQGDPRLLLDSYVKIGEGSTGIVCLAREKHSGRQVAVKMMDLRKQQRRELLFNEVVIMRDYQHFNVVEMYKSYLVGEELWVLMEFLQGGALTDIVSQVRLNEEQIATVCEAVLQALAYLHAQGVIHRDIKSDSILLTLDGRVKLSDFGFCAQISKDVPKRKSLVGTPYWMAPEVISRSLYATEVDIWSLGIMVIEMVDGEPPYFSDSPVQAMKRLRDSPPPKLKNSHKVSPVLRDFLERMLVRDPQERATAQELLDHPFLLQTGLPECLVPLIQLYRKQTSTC
Chain of Tyrosine-protein kinase BTK (Homo sapiens), Q06187 [R28H] (Q06187 whole entry R28H): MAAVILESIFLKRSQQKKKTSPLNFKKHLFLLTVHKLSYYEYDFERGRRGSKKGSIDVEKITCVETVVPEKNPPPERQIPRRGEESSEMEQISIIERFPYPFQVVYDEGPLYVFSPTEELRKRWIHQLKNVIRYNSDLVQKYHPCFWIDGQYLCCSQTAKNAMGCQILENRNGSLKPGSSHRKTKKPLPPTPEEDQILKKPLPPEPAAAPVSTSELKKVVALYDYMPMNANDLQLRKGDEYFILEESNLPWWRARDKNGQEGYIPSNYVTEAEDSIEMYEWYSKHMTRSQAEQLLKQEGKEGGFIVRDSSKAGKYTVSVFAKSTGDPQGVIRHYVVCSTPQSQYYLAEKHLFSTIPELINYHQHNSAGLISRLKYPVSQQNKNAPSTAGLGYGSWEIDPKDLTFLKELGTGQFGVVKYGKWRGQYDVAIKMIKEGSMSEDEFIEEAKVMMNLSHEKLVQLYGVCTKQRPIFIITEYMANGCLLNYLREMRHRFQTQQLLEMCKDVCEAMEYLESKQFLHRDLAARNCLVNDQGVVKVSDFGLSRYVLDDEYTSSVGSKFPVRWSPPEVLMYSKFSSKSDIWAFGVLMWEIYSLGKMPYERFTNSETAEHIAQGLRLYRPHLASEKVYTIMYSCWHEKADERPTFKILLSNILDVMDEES
Chain of Activin receptor type-1 (Homo sapiens) (Q04771 whole entry): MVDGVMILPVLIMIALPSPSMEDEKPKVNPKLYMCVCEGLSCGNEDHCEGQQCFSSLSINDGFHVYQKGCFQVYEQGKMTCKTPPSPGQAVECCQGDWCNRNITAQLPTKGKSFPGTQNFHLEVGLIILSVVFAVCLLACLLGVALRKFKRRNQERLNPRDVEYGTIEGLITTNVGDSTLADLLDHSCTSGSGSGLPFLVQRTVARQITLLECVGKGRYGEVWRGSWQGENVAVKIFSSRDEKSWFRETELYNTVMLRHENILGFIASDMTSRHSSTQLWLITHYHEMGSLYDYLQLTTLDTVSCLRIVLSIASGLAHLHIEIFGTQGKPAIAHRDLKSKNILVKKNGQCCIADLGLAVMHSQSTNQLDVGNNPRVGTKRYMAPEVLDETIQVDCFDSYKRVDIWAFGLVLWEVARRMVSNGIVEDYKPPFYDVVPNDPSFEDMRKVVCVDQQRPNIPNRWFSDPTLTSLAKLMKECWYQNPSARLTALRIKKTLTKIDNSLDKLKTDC
Chain of Serine/threonine-protein kinase pim-1 (Homo sapiens) (P11309 whole entry, looked up): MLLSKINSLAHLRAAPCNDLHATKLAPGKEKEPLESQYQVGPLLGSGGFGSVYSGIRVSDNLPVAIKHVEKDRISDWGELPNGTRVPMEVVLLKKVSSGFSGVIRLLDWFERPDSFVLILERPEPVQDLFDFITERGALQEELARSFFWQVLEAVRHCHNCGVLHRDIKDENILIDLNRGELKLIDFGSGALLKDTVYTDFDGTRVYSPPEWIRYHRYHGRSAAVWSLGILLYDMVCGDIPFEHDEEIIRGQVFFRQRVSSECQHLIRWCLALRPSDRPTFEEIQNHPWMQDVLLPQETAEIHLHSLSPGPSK
Chain of Protein kinase C beta type (Homo sapiens) (P05771 2-671 limits assumed): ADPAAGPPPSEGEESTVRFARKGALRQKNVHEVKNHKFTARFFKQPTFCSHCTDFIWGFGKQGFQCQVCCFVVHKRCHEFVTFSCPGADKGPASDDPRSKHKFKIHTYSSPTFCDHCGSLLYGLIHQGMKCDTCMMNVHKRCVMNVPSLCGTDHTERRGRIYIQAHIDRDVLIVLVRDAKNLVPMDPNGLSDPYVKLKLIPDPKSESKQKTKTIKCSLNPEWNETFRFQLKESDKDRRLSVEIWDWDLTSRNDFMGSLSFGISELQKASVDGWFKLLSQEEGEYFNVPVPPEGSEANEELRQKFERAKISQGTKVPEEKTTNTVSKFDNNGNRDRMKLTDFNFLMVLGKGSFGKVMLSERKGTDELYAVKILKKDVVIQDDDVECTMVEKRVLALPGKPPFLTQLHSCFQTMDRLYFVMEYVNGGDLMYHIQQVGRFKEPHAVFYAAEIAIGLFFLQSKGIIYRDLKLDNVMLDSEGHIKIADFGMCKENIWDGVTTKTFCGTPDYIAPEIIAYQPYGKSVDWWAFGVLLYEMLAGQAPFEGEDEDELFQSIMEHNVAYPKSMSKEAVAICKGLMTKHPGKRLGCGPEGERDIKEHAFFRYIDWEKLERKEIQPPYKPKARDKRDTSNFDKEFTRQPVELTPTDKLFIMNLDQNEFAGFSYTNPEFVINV
Chain of Calcium/calmodulin-dependent protein kinase type 1 (Homo sapiens) (Q14012 whole entry, looked up): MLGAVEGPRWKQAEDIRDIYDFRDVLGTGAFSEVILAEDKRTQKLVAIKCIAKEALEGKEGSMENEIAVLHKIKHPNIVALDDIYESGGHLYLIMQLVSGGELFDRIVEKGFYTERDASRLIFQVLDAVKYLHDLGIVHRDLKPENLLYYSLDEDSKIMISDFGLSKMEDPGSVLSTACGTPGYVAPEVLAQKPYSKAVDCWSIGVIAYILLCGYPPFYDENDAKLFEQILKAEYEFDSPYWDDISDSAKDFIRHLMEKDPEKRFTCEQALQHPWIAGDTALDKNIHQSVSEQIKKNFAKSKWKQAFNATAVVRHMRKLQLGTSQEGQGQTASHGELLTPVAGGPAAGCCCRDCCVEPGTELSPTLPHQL
Chain of [Pyruvate dehydrogenase (acetyl-transferring)] kinase isozyme 4, mitochondrial (Homo sapiens) (Q16654 whole entry, looked up): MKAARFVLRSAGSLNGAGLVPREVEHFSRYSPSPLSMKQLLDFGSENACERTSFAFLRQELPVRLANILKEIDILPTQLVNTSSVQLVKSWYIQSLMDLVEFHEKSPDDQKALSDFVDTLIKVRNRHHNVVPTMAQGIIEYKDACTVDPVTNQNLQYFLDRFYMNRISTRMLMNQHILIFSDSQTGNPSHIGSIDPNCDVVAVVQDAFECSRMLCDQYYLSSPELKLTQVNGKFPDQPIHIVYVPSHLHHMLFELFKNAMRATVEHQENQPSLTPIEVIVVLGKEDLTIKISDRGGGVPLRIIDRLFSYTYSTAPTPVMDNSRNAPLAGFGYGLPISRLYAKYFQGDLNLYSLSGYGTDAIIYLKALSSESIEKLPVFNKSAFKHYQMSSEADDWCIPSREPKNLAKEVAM

For CN(C)C(=O)c1cc2cnc(Nc3ccc(NC(=O)CCCCCCCN=C=S)cc3)nc2n1C1CCCC1, the inhibition [1] was 2%, the inhibition [2] was 46% and the Activity (NCI-H1299) was “Active”. The inhibition [3] was 9%, the CLH [4] was 100 µL/min/mg and the inhibition [5] was 29%. The inhibition [6] was 1%, the inhibition [7] was 11% and the inhibition [8] was 11%. The Activity (A549) was “Active”, the inhibition [9] was 72% and the inhibition [10] was 8%. For the same compound, the inhibition [11] was -3%, the inhibition [12] was 20% and the inhibition (Homo sapiens) was 50%. For the same compound, the inhibition [13] was 7%, the IC50 (HeLa) was 1850 nM and the inhibition [14] was 14%. It also gave an inhibition [15] of -7%, an inhibition [16] of 27% and an inhibition [17] of 6%. The inhibition [18] was 4%.
